One may read the IC50 as the concentration that gives 50% inhibition.

The source made the active and inactive calls. The calls are words filed in the database; no cut-off is given here.

The values that follow come from ChEMBL document CHEMBL4190293, “Anti-inflammatory Meroterpenoids from Baeckea frutescens” (J Nat Prod, 2017).

The test system of assay [1] is RAW264.7. The experiment in a line: Antiinflammatory activity in mouse RAW264.7 cells assessed as inhibition of LPS-stimulated nitric oxide production pretreated for 2 hrs followed by LPS-stimulation measured after 20 hrs by Griess assay. The class given is functional, cell-based. Summed up: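 Murine RAW 264.7 macrophages in DMEM with 10% FBS, seeded at 1 × 10^5 cells/well and grown 12 h. Pretreated with compound for 2 h, then given LPS (1 μg/mL) for 20 h; L-NMMA as positive control. Supernatant nitrite mixed 1:1 with Griess reagent, 10 min at room temperature, absorbance read at 540 nm. IC50 from three independent replicates. Viability checked by Alamar Blue after 20 h.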
A general note: Nitrite, measured by Griess reagent, commonly stands in for NO production.

The subject of assay [2] is RAW264.7. Put plainly: Antiinflammatory activity in mouse RAW264.7 cells assessed as inhibition of LPS-stimulated TNFalpha expression pretreated for 2 hrs followed by LPS-stimulation measured after 18 hrs by ELISA. It is filed as functional, cell-based. In a few lines:
(§1)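 RAW 264.7 cells seeded at 1 × 10^6 cells/well in serum-free DMEM for 12 h. Cells pretreated with test compound at 0.2, 0.4 or 0.8 μM for 2 h, then stimulated with LPS (1 μg/mL) for 18 h. TNF-α and IL-6 in the culture supernatant measured by ELISA kit. Mean ± SD of three independent experiments; one-way ANOVA with Dunnett's post hoc test.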

The subject of assay [3] is RAW264.7. Put plainly: Antiinflammatory activity in mouse RAW264.7 cells assessed as inhibition of LPS-stimulated IL-6 expression at 0.2 to 0.8 uM pretreated for 2 hrs followed by LPS-stimulation measured after 18 hrs by ELISA. The class given is functional, cell-based. In a few lines:
as §1
On the technique in general: In an ELISA, binding on a coated surface is turned into a signal by an enzyme label.

For assay [4], the target named is Transcription factor p65 (Mus musculus) (UniProt Q04207). The experiment in a line: Inhibition of NF-kappaB p65 nuclear translocation in LPS-stimulated mouse RAW264.7 cells pretreated for 2 hrs followed by LPS-stimulation measured after 16 hrs by Western blot analysis. It is filed as cell-based. In a few lines:
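RAW 264.7 cells exposed to compound at 0.2, 0.4 or 0.8 μM for 2 h, then given 1 μg/mL LPS, or left unstimulated, for 16 h. Lysates made in RIPA buffer, protein quantified by BCA, run on 10% SDS-PAGE and transferred to PVDF. Blots probed for NF-κB p65 with lamin B as internal control, primary antibodies at 4 °C overnight. Mean ± SD of three independent experiments.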

Chain of Transcription factor p65 (Mus musculus) (Q04207 whole entry): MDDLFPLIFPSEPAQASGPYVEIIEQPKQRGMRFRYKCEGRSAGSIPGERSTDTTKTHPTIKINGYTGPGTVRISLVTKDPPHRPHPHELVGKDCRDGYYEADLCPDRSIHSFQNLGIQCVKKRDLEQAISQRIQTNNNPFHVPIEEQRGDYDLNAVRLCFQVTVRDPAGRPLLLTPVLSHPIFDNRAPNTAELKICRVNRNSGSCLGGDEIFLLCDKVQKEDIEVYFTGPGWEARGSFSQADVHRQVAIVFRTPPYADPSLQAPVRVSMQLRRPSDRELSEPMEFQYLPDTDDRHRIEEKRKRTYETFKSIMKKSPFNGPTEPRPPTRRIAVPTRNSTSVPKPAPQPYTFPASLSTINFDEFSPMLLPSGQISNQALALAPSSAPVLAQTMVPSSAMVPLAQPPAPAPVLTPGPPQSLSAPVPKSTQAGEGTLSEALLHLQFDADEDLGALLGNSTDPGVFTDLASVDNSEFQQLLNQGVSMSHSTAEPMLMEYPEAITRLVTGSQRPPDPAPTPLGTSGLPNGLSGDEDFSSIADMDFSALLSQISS

In the case of `COC1=C(C)C2=C(C(=O)C1(C)C)[C@H](C(C)C)C[C@@]1(CC[C@@]3(C(C)C)C[C@@H]13)O2` (racemic), the IC50 with RAW264.7 [1] was 1.8 µM.
Take `COC1=C(C)C(=O)C2=C(O[C@]3(C=C4[C@H](C(C)C)CC[C@@H](C)[C@H]4CC3)C[C@@H]2C(C)C)C1(C)C`: the IC50 with RAW264.7 [1] was over 50 µM.
Regarding `C=C1CC[C@@H]2[C@H](C(C)C)C3=C(O[C@@]2(C)CC[C@@H]2[C@@H]1CC2(C)C)C(C)(C)C(OC)=C(C)C3=O`, in the assay on RAW264.7 [1], the IC50 is over 50 µM.
With `COC1=C(C)C(=O)C2=C(O[C@]3(CC[C@@H]4C[C@@H]3C4(C)C)C[C@@H]2C(C)C)C1(C)C`, the IC50 in the assay on RAW264.7 [1] turned out to be 3.7 µM.
With `COC1=C(C)C(=O)C2=C(O[C@@]3(CC[C@]45[C@H]([C@H](C(C)C)CC[C@H]4C)[C@@H]35)C[C@@H]2C(C)C)C1(C)C`, the IC50 with RAW264.7 [1] is 15.2 µM.
For the compound `COC1=C(C)C(=O)C2=C(O[C@@]3(C=C4[C@H](C(C)C)CC[C@@H](C)[C@H]4CC3)C[C@@H]2C(C)C)C1(C)C`, the IC50 in the assay on RAW264.7 [1] was 18.8 µM.
On to `CNC(=N)NCCC[C@H](N)C(=O)O` [TILARGININE], for which the IC50 in the assay with RAW264.7 [1] was found to be 30.9 µM.
Take `COC1=C(C)C(=O)C2=C(O[C@]3(CC[C@]45[C@H]([C@H](C(C)C)CC[C@H]4C)[C@@H]35)C[C@H]2C(C)C)C1(C)C`: the IC50 in the assay on RAW264.7 [1] was 30.5 µM.
Take `COC1=C(C)C(=O)[C@]2(CC(CCC=C(C)C)=CC[C@H]2C(C)C)C(=O)C1(C)C` (racemic): the IC50 with RAW264.7 [1] is 6.5 µM.
Regarding `COC1=C(C)C2=C(C(=O)C1(C)C)[C@@H](C(C)C)C[C@]1(CC[C@@]3(C(C)C)C[C@@H]13)O2`, in the assay with RAW264.7 [1], the IC50 came to 0.36 µM. Further, the inhibition entry (in the assay with RAW264.7 [2]; in assay [4]) was “Dose-dependent effect” in each case. In the assay with RAW264.7 [3], the inhibition entry is “inactive”.
As for `COC1=C(C)C(=O)[C@@]2(CC=C(CCC=C(C)C)C[C@H]2C(C)C)C(=O)C1(C)C` (racemic), the IC50 in the assay with RAW264.7 [1] turned out to be 2.07 µM.
Consider `COC1=C(C)C(=O)C2=C(O[C@@]3(C=C4[C@H](C(C)C)CC[C@@H](C)[C@H]4CC3)C[C@H]2C(C)C)C1(C)C`, for which, in the assay with RAW264.7 [1], the IC50 is over 50 µM.
